Reference: ChEMBL document CHEMBL4680377, “Discovery of a Novel Series of Pyridone-Based EP3 Antagonists for the Treatment of Type 2 Diabetes” (ACS Med Chem Lett, 2021)
≈ marks a conversion by molar mass, not a printed value.

Key:
[1] = Oral bioavailability in Sprague-Dawley rat at 10 mg/kg measured up to 24 hrs by LC-MS/MS analysis; assay type: ADME, organism-based; conditions: in vivo
Outline: (§1)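 Sprague-Dawley rats, n = 3 per route, sampled over 24 h. Full PK: iv 2 mg/kg in 20% HPbCD with po 10 mg/kg given either in 0.5% HPMC or in 20% HPbCD, depending on study. Fast PK: po only, 10 mg/kg in 0.5% HPMC.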

[2] = Volume of distribution at steady state in Sprague-Dawley rat at 2 mg/kg, iv measured up to 24 hrs by LC-MS/MS analysis; assay type: ADME, organism-based; conditions: in vivo, read-out: Vdss; outline: as §1
[3] = biological target: T1, Prostaglandin E2 receptor EP3 subtype (Homo sapiens, UniProt P43115); test: Displacement of [3H]-PGE2 from human EP3 expressed in Chem-1 cell membranes incubated for 2 hrs by TopCount scintillation plate reader analysis; set-up: species or system Membrane
T1 sequence (P43115 whole entry): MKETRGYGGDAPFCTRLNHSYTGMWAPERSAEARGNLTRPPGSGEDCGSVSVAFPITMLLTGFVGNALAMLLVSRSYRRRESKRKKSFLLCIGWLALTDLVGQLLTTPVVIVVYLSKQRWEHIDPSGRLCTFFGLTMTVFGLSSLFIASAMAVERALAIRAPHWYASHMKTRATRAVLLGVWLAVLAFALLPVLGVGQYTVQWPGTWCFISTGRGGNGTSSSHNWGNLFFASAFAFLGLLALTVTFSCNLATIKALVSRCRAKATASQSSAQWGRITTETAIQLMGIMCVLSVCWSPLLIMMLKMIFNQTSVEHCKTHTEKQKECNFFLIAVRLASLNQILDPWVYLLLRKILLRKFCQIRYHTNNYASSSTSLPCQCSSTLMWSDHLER

[4] = Kinetic solubility of compound at pH 2; assay type: physicochemical; conditions: buffer, read-out: Kinetic_solubility
[5] = AUClast in Sprague-Dawley rat at 10 mg/kg, po measured up to 24 hrs by LC-MS/MS analysis; assay type: ADME, organism-based; set-up: route oral, dose 10 mg/kg, time <=24; conditions: in vivo; outline: as §1
[6] = biological target: T1, Prostaglandin E2 receptor EP3 subtype; test: Antagonist activity at human EP3 expressed in CHO cells assessed as suppression of sulprostone-induced inhibition of forskolin induced cAMP production measured after 30 mins by HTR-FRET assay; assay type: functional, cell-based
[7] = Metabolic stability in human liver microsomes assessed as intrinsic clearance half life; assay type: ADME, Microsome
[8] = Cmax in Sprague-Dawley rat at 10 mg/kg, po measured up to 24 hrs by LC-MS/MS analysis; assay type: ADME, organism-based; set-up: route oral, dose 10 mg/kg, time <=24; conditions: in vivo; outline: as §1
[9] = Kinetic solubility of compound in PBS buffer; assay type: physicochemical; conditions: read-out: Kinetic_solubility
[10] = Metabolic stability in rat liver microsomes assessed as intrinsic clearance half life; assay type: ADME, Microsome
[11] = Half life in Sprague-Dawley rat at 10 mg/kg, po measured up to 24 hrs by LC-MS/MS analysis; assay type: ADME, organism-based; conditions: in vivo; outline: as §1
[12] = Clearance in Sprague-Dawley rat at 2 mg/kg, iv measured up to 24 hrs by LC-MS/MS analysis; assay type: ADME, organism-based; conditions: in vivo; outline: as §1
[13] = Plasma protein binding in rat; assay type: ADME, cell-free; conditions: read-out: PPB (converted)
[14] = Plasma protein binding in human; assay type: ADME, cell-free; conditions: read-out: PPB (converted)
[15] = Apparent permeability across apical to basolateral side in dog MDCK cells; assay type: ADME, cell-based, Canis lupus familiaris
[16] = biological target: T2, Prostaglandin E2 receptor EP3 subtype (Rattus norvegicus, UniProt P34980); test: Binding affinity to rat EP3
T2 sequence (P34980 whole entry): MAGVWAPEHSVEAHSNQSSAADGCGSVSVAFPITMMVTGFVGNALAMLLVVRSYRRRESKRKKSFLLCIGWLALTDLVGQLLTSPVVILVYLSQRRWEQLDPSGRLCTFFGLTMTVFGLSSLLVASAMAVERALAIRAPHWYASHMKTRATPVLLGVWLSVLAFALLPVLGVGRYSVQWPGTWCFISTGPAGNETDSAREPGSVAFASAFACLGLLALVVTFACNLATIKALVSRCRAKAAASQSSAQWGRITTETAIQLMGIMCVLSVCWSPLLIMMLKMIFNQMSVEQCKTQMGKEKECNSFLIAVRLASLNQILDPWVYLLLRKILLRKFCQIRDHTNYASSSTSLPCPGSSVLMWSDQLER

| bioavailability [1] | Vd [2] | Ki [3] | solubility kinetic [4] | AUC(0-t) at 24 h [5] | IC50 [6] | half-life [7] | Cmax [8] | solubility kinetic [9] | half-life [10] | half-life [11] | clearance [12] | fraction unbound [13] | fraction unbound [14] | Papp A→B [15] | Ki [16] | SMILES |
| --- | --- | --- | --- | --- | --- | --- | --- | --- | --- | --- | --- | --- | --- | --- | --- | --- |
| 118% | 1.96 L/kg | 17 nM | 12.7 µM (≈ 5.34 µg/mL) | 12.7 µg·h/mL | 39 nM | > 3 h | 1230 ng/mL | 17.2 µM (≈ 7.23 µg/mL) | > 3 h | 4 h | 15.6 mL/min/kg |  |  |  |  | C/C(=C1/OC(=O)NC1=O)C(c1ccc(-c2ccc3cccc(F)c3c2)[nH]c1=O)C(C)C (centres undefined) |
| 54.9% | 0.24 L/kg |  | 21.7 µM (≈ 9.51 µg/mL) | 100 µg·h/mL |  | > 3 h | 8740 ng/mL | 30.8 µM (≈ 13.5 µg/mL) | > 3 h | 9.8 h | 0.93 mL/min/kg | 0.0018 | 0.0011 |  |  | CCn1ncc2c(F)cc(-c3ccc(C(/C=C4\OC(=O)NC4=O)(CC)CC)c(=O)[nH]3)cc21 |
| 97.7% | 0.23 L/kg |  | 8 µM (≈ 3.25 µg/mL) | 159 µg·h/mL |  | > 3 h | 24600 ng/mL | 28 µM (≈ 11.4 µg/mL) | > 3 h | 4.6 h | 1.06 mL/min/kg | 0.0001 | 0.0008 | 9.9 ×10⁻⁶ cm/s | 1 nM | CC(C)C(/C=C1\OC(=O)NC1=O)c1ccc(-c2ccc3cccc(F)c3c2)[nH]c1=O (centres undefined) |
|  |  | 8 nM | 25.1 µM (≈ 10.3 µg/mL) | 218 µg·h/mL | 27 nM | 2.07 h | 44100 ng/mL | 21.1 µM (≈ 8.62 µg/mL) | 0.503 h |  |  | 0.0021 | 0.0032 | 10.8 ×10⁻⁶ cm/s |  | CC(C)[C@H](C[C@@H]1OC(=O)NC1=O)c1ccc(-c2ccc3cccc(F)c3c2)[nH]c1=O (relative stereo) |
